According to ChEMBL document CHEMBL4725413, “Quinoline-Pyrazole Scaffold as a Novel Ligand of Galectin-3 and Suppressor of TREM2 Signaling” (ACS Med Chem Lett, 2020):

Assays:
Homo sapiens = species: Homo sapiens; assay: Inhibition of recombinant human galectin-3/recombinant human TREM2 interaction assessed as reduction in TR-FRET signal at 10 uM incubated for 3 hrs by TR-FRET assay relative to control
In short: (§1)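 TR-FRET using Eu cryptate-labelled galectin-3 (donor) and Alexa Fluor 647-labelled TREM2 (acceptor). Disruption of binding lowers the TR-FRET ratio. Single-point screening was at 10 μM, with hits defined as >5 SD below the mean signal. Dose-response runs gave IC50.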

[1] = Inhibition of recombinant human galectin-3/recombinant human TREM2 interaction assessed as reduction in TR-FRET signal incubated for 3 hrs by TR-FRET assay; in short: as §1
Galectin-3 [2] = molecular target: T1, Galectin-3 (Homo sapiens, UniProt P17931); assay: Binding affinity to recombinant human galectin 3 assessed as dissociation constant by fluorescent anisotropy assay
In short: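 Fluorescence anisotropy. Increasing galectin concentrations were titrated against a fixed concentration of small molecule until anisotropy reached a maximum (saturation), and Kd was derived from this.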

Galectin-1 = Galectin-1 (Homo sapiens, UniProt P09382); assay: Binding affinity to recombinant human galectin 1 assessed as dissociation constant by fluorescent anisotropy assay
Galectin-3 [3] = molecular target: T1, Galectin-3; assay: Binding affinity to recombinant human galectin 3 assessed as dissociation constant by SPR assay
In short: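 SPR with galectin-3 for Kd estimation. TREM2 was also run by SPR as a counter-target.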

BV-2 [4] = assay: Antiinflammatory activity in mouse BV-2 cells assessed as reduction in Abeta-induced TNFalpha release incubated for 12 hrs by ELISA; type: functional, cell-based; conditions: dose microM 2.5-10, time 12.0 hrs
In short: (§2)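 BV2 microglia co-treated with Aβ fibrils (10 μM) for 12 h, with or without a range of test-compound concentrations. TNFα, IL12 and IL8 were quantified in culture medium. Values are relative to untreated control. Mean ± SD, n = 3.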

BV-2 [5] = assay: Antiinflammatory activity in mouse BV-2 cells assessed as reduction in Abeta-induced IL-12 release incubated for 12 hrs by ELISA; type: functional, cell-based; conditions: dose microM 2.5-10, time 12.0 hrs; in short: as §2
BV-2 [6] = assay: Antiinflammatory activity in mouse BV-2 cells assessed as reduction in Abeta-induced IL-8 release incubated for 12 hrs by ELISA; type: functional, cell-based; conditions: dose microM 2.5-10, time 12.0 hrs; in short: as §2
BV-2 [7] = assay: Antiinflammatory activity in mouse BV-2 cells assessed as reduction in Abeta-induced TNFalpha release at 10 uM incubated for 12 hrs by ELISA relative to control; type: functional; in short: as §2
BV-2 [8] = assay: Antiinflammatory activity in mouse BV-2 cells assessed as reduction in Abeta-induced IL-12 release at 10 uM incubated for 12 hrs by ELISA relative to control; type: functional; in short: as §2
Galectin-3 [9] = molecular target: T1, Galectin-3; assay: Inhibition of galectin 3 in mouse BWZ cells transfected with TREM2 and DAP12 assessed as reduction in lacZ activity incubated for 24 hrs by lacZ reporter gene based beta-galactosidase assay; type: cell-based; conditions: dose microM 2.5-10, time 24.0 hrs
In short: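 TREM2-DAP12 reporter assay in BWZ thymoma cells transfected with TREM2 and DAP12. Galectin-3 (5 μM) was the stimulant, co-incubated with a range of compound concentrations. NFAT-driven LacZ β-galactosidase activity was the read-out. Controls were unstimulated cells and galectin-stimulated cells without compound, plus untransfected BWZ cells. Mean ± SD, n = 3.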

T1 sequence (P17931 whole entry): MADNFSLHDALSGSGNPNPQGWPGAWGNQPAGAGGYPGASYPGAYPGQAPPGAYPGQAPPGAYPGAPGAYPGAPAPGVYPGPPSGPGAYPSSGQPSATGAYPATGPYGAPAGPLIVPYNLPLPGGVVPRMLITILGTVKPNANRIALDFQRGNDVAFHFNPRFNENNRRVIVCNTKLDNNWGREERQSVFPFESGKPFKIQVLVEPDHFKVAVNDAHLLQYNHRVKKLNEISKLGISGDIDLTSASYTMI
Galectin-1, sequence (P09382 whole entry): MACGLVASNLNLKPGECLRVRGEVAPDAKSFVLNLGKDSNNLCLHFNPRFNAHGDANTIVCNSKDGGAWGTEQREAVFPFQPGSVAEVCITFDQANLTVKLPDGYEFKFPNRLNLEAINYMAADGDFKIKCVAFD

inhibition (Homo sapiens): > 95%
IC50 [1]: 91 nM
Kd (Galectin-3 [2]): 150 nM
Kd (Galectin-1): > 500000 nM
Kd (Galectin-3 [3]): 290 nM
inhibition (Galectin-3 [9]): Dose-dependent effect
SMILES: Cn1cc(-c2ccncc2)c(-c2ccc(OCc3ccc4ccccc4n3)cc2)n1 [MARDEPODECT]
inhibition (BV-2 [4]): Dose-dependent effect
inhibition (BV-2 [5]): Dose-dependent effect
inhibition (BV-2 [6]): Dose-dependent effect
inhibition at 10 µM (BV-2 [7]): 50%
inhibition at 10 µM (BV-2 [8]): 40%
